Measurements taken from PubChem BioAssay.
Calls of active or inactive are those of the source.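 Rule for the calls, unless noted: active = GFP response above 150% of the DMSO level; inconclusive = fewer than 70 events counted for a yeast strain; inactive = the rest.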

How the values were obtained:
[1] = RPL19A-GFP modulators, yeast TOR pathway, confirmation, cell-based, S. cerevisiae, flow cytometry, cherry picks, mother/daughter gates (AID 2270;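 active = GFP response below 50% of the DMSO control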); settings: S. cerevisiae RPL19A-GFP strain, 3 h, at 10 µM, stronger effect = lower value, 100 = same GFP as DMSO wells
[2] = LAP4-GFP expression modulators in yeast, confirmation, cell-based, cherry picks, flow cytometry, mother/daughter gates (AID 2271;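 active = GFP response above 150% of the DMSO control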;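 note: ratio of sample to DMSO plate mean so 100% equals DMSO level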); settings: S. cerevisiae LAP4-GFP strain, 3 h, at 10 µM, stronger effect = higher value, 100 means same as DMSO control
In short: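 System: GFP-fusion yeast strain; Incubation: compound exposure 3 h at 30 °C, end-over-end rotation; Measured by: GFP by flow cytometry; Read-out: median GFP fluorescence as percent of plate-mean DMSO wells; Medium: synthetic complete (SC) yeast growth medium; Compound: single test-compound dose, 10 µM final; Benchmarks: DMSO-only negative wells, rapamycin 400 ng/mL positive wells.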

[3] = modulators of MEP2-GFP levels in yeast, confirmation, S. cerevisiae, flow cytometry GFP, cherry picks (AID 2272;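 active = GFP response above 150% of the DMSO control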;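 note: ratio of well signal to plate DMSO mean so 100% equals DMSO level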); settings: S. cerevisiae MEP2-GFP strain, 3 h, at 10 µM, stronger effect = higher value
[4] = AGP1-GFP expression modulators, hit retest, confirmation, cell-based, flow cytometry, S. cerevisiae, cherry picks (AID 2273);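 note: median GFP channel fluorescence over the whole cell population gate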; settings: S. cerevisiae AGP1-GFP strain, 3 h, at 10 µM
[5] = modulators of CIT2-GFP expression in yeast, confirmation, S. cerevisiae, GFP fusion, cherry picks, mother/daughter gates (AID 2274); settings: S. cerevisiae CIT2-GFP strain, flow cytometry, 3 h, at 10 µM, stronger effect = higher value
[6] = measured here: daughter cell gate
[7] = measured here: mother cell gate
[8] = measured here: daughter cell gate response
[9] = measured here: mother cell gate response

Structure (SMILES)	GFP response vs DMSO [1]	GFP response vs DMSO [1, 6] [%]	GFP response vs DMSO [1, 7] [%]	GFP response relative to DMSO [2]	GFP response relative to DMSO [2, 8] [%]	GFP response relative to DMSO [2, 9] [%]	GFP response vs DMSO [3]	GFP response, % of DMSO [4]	GFP response, % of DMSO [5]	GFP response, % of DMSO [5, 6] [%]	GFP response, % of DMSO [5, 7] [%]
COc1cccc(/C=C2\C(=O)N(c3cccc(C)c3)C(=O)c3ccccc32)c1	96% (inactive)	92	92.8	168% (active)	145	180	98.8% (inactive)	104% (inactive)	79.7% (inactive)	84.1	71.8
O=C(Nc1cc(Sc2ccccn2)cc([N+](=O)[O-])c1)c1cccc(Cl)c1	96.9% (inactive)	95.3	96.3	102% (inactive)	104	104	106% (inactive)	103% (inactive)	88.9% (inactive)	86.9	89.3
Clc1ccc(-n2cccc2)cn1	101% (inactive)	99.2	102	93.8% (inactive)	95.6	95.2	100% (inactive)	96.3% (inactive)	99.1% (inactive)	98.1	101
O=C(NCc1ccccc1)c1nc(S(=O)(=O)Cc2ccccc2)ncc1Cl	101% (inactive)	99.2	98.5	108% (inactive)	108	108	100% (inactive)	104% (inactive)	96.5% (inactive)	93.2	98.7
O=C(OCCOc1ccccc1)c1n[nH]c2ccccc12	96.4% (inactive)	95.7	97.2	103% (inactive)	97.9	101	97.5% (inactive)	102% (inactive)	102% (inactive)	104	100
COc1cccc(N=Nc2ccc3cccnc3c2O)c1	99.8% (inactive)	97.6	101	147% (inactive)	140	146	120% (inactive)	93.2% (inactive)	98.8% (inactive)	103	96.8
COc1ccc(-c2noc(CCCC(=O)NCCc3ccccc3)n2)cc1OC	99.3% (inactive)	97.3	97.3	100% (inactive)	101	101	103% (inactive)	100% (inactive)	101% (inactive)	101	100
O=C1c2cccc3c(N4CCCCC4)ccc(c23)C(=O)N1CCO	100% (inactive)	94.9	94.9	99.5% (inactive)	99.1	98.4	105% (inactive)	103% (inactive)	103% (inactive)	101	96.8
COc1ccc(NS(=O)(=O)c2cccc3ccccc23)cc1	99.4% (inactive)	99.6	99.2	97.9% (inactive)	97.6	97.2	102% (inactive)	101% (inactive)	99.7% (inactive)	99.1	98.5
COc1ccccc1N1C(=O)CC(Sc2nccc(C)n2)C1=O (configuration not stated)	101% (inactive)	98.6	102	95.7% (inactive)	95.9	95.2	99% (inactive)	99.6% (inactive)	98.8% (inactive)	93.8	99.3
O=S(=O)(Nc1cccc(-c2ccc(N3CCCCCC3)nn2)c1)c1ccccc1F	101% (inactive)	99.3	101	95.7% (inactive)	95.9	95.2	99% (inactive)	107% (inactive)	100% (inactive)	101	101
Cc1[nH]n(-c2ccccc2)c(=O)c1C(c1ccccc1[N+](=O)[O-])C(C#N)C#N (configuration not stated)	106% (inactive)	84.6	98.8	192% (active)	168	195	112% (inactive)	98.9% (inactive)	98.4% (inactive)	113	81.8
CS(=O)(=O)Nc1ccc(C2=NN(S(C)(=O)=O)C(c3ccccc3)C2)cc1 (configuration not stated)	98.7% (inactive)	98.1	98.6	133% (inactive)	138	129	157% (inactive)	115% (inactive)	114% (inactive)	112	114
COc1ccc(NC2=C(Cl)C(=O)N(CCc3ccccc3)C2=O)cc1	98.7% (inactive)	99.3	99.2	97.7% (inactive)	99.3	96.5	104% (inactive)	103% (inactive)	102% (inactive)	102	103
CCN(CC)CCN(C(=O)c1ccc2c(c1)CCCC2)c1nc2cc(OC)c(OC)cc2s1	94.1% (inactive)	96	94.1	98.8% (inactive)	99.3	95.6	97.5% (inactive)	101% (inactive)	99.3% (inactive)	102	98
CCNC(=O)c1ccccc1-c1nc(-c2ccccc2Cl)no1	95.6% (inactive)	94.7	95	104% (inactive)	97.5	104	103% (inactive)	98.6% (inactive)	98.6% (inactive)	99.3	97.1
Cc1ccccc1NC(=O)c1ccccc1	96.6% (inactive)	98.1	96.9	95.4% (inactive)	97.6	94	107% (inactive)	96.4% (inactive)	98.3% (inactive)	99.1	97.3
CN(C(=O)c1cccnc1)c1nc(-c2ccccc2)cs1	97.6% (inactive)	97.3	95	102% (inactive)	99	102	106% (inactive)	96.1% (inactive)	98.6% (inactive)	99.3	96
CC(Oc1ccc(Cl)cc1)C(=O)NNC(=S)NC(=O)c1ccco1 (configuration not stated)	99.6% (inactive)	97.1	97.2	227% (active)	112	205	128% (inactive)	115% (inactive)	106% (inactive)	88.4	93.2
O=C(/C=C/c1c(F)cccc1Cl)c1ccc(F)cc1	104% (inactive)	104	101	118% (inactive)	120	120	157% (inactive)	104% (inactive)	126% (inactive)	129	120
CCC(=O)Nc1cccc(C(=O)/C=C/c2ccccc2)c1	102% (inactive)	102	101	105% (inactive)	102	106	109% (inactive)	97.3% (inactive)	97.3% (inactive)	95.6	95.6
O=C1c2ccsc2SCCN1Cc1c(Cl)cccc1Cl	102% (inactive)	99.2	102	98.7% (inactive)	97.2	102	93.5% (inactive)	93.9% (inactive)	103% (inactive)	101	104
COc1ccc(C(c2c(C)[nH]n(C(N)=S)c2=O)C(C#N)C#N)cc1 (configuration not stated)	105% (inactive)	96.2	98.8	317% (active)	246	299	104% (inactive)	101% (inactive)	89.2% (inactive)	92.7	79.3
C#CCSc1nncn1C(=O)/C=C/c1ccccc1	99.4% (inactive)	98.6	95	145% (inactive)	142	153	103% (inactive)	101% (inactive)	103% (inactive)	111	93.7
O=C1c2ccsc2SCCN1Cc1c(F)cccc1Cl	92.8% (inactive)	90.7	93.9	112% (inactive)	110	113	96.8% (inactive)	99% (inactive)	98.8% (inactive)	99.2	98.1
O=S(=O)(Nc1nc2ccccc2nc1Cl)c1ccc2ccccc2c1	98.4% (inactive)	97.9	98.1	95.7% (inactive)	92.6	97.3	96.8% (inactive)	95.9% (inactive)	88.6% (inactive)	88.4	88.2
CC(=O)c1sc(NC(=O)c2ccco2)nc1-c1ccccc1	98.4% (inactive)	101	96.5	107% (inactive)	101	108	103% (inactive)	94.9% (inactive)	110% (inactive)	112	108
